test: Toxicity liver stage against HepG2, at 10uM; assay type: cell-based; design: test concentration 10 uM, cell line HepG2-A16-CD81EGFP; conditions: human, HepG2-A16-CD81EGFP cells; read-out: INHIBITION
Outline: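 Uninfected HepG2-A16-CD81EGFP cells, 3 × 10^3 per well, 1536-well, plated on prespotted compound at 10 μM final, parasite-free screening media added to match infected plates; puromycin 10 μM positive, DMSO 0.5% negative; run in parallel with 48 h PbLuc assay at 37 °C, 5% CO2; viability by CellTiter-Glo luminescence, normalized to controls.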

SMILES | cytotoxicity at 10 µM [%]
COC(=O)CCCC(=O)N1CCC(CO)(CCc2ccccc2)CC1 | 1.34
Nc1nnc(SCc2cc(=O)n3c4c(sc3n2)CCCC4)s1 | 7.83
O=S1(=O)N(c2ccccc2)C[C@H](O)[C@]12CCNC2 | 0.827
CC(C)CNC(=O)CNc1c(NCc2ccncc2)c(=O)c1=O | -4.44
O=C(Cn1ccc2ccccc21)Nc1cc(N2CCOCC2)ncn1 | -14
NC(=O)C1CCN(C(=O)Cn2ccc3cc(Br)ccc32)CC1 | 11.1
Cc1cc(O)nc(C2CCN(C(=O)CO)CC2)n1 | 0.01
CS(=O)(=O)c1cc(Cl)cnc1C1CCCN(C(=O)C2CCOCC2)C1 (centres undefined) | 4.34
Cc1noc(C)c1-c1cccc(CC2CCN(C(=O)CCC(=O)O)C2)n1 (centres undefined) | -8.44
CC(Oc1cc(Cl)cc(Cl)c1)C(=O)NCCC(=O)N(C)C (centres undefined) | -6.51
Cc1ccc(OCCCC(=O)NC(C)c2ccc(S(N)(=O)=O)cc2)cc1 (centres undefined) | -2.69
CCn1c(CN(C)C(=O)c2ccc(OC)nc2)nc2ccccc21 | -6.23
COc1ccc(C(=O)NCCCNc2ncccn2)c(OC)c1 | -7.4
CCCc1nnc(NCc2ccc(OC)c(C#N)c2)o1 | -0.808
C1CCC(NCC2(N3CCOCC3)CCSC2)C1 (centres undefined) | -10.8
CN1CCN(S(=O)(=O)c2cccc(F)c2)c2cnccc21 | -2.95
COc1ccc2c(ccn2CC(=O)N2CCCC2c2cnn(C)c2)c1 (centres undefined) | 3.74
Cc1ncc(CNCC2CCC(C(N)=O)CC2)n1-c1ccccc1 (centres undefined) | -12.9
CC(=O)N[C@@H]1CN(C2CCN(c3cccc(Cl)c3)CC2)C[C@H]1C(C)C | 1.6
CC(C)c1cc(CN2CCNCC2)no1 | -10.9
CCOCC(=O)N1C[C@@H](O)[C@H](N(C)Cc2ccc(OC)cc2)C1 | 0.307
O=c1oc(-c2ccc(F)cc2)nn1CN1CCN(CC2CC2)CC1 | 1.44

SMILES | cytotoxicity at 10 µM [%]
O=C(NCc1ccccc1Cn1cncn1)C1CCCCC1 | -2.06
CNS(=O)(=O)c1ccc(C(=O)N2CCCCC2c2ccc(C)cc2)o1 (centres undefined) | -9.8
CN(C)C(=O)CCCS(=O)(=O)Cc1cc(Cl)c2c(c1)OCO2 | -4.52
Cc1cnn(CC2CN(CC(=O)Nc3nncs3)CCO2)c1 (centres undefined) | -10
CC(C)(CNC(=O)CCCOc1cccc(F)c1)C(N)=O | -6.54
COc1ccc(COCC(=O)N2CCN(CC(C)(C)O)CC2)cc1 | -4.92
Cn1cc(C(=O)CC2CCCN2C(=O)c2cccc3ncccc23)cn1 (centres undefined) | 6.19
CCc1ccccc1C(=O)N1CCCC1CC(=O)c1cnn(C)c1 (centres undefined) | -1.22
Cc1nc(C)n(C2CCCN(C(=O)CCCNc3ncccn3)C2)n1 (centres undefined) | -4.26
Cn1cnnc1C1CCN(C(=O)Cc2ccc3c(c2)OCCO3)CC1 | -10.4
COc1cc(CNCc2c(C)nn(C)c2N(C)C)ccc1C | -9.16
CCc1sc(-c2nnc(CNCCn3cc(C)cn3)o2)cc1C | -8.75
Fc1cccc(F)c1Cn1c(C2CCCNC2)cc2cccnc21 (centres undefined) | 2
CS(=O)(=O)N1C[C@H](C(=O)Nc2cccnc2)C[C@H]2OCC[C@H]21 | 11.3
Cc1ccc(CN2CCCC3(COCCN(Cc4c[nH]nn4)C3)C2)o1 (centres undefined) | -5.47
CCOCC1CN(Cc2ccc(OC)cc2)Cc2nn(C)cc21 (centres undefined) | 3.65
c1ccc(CN2Cc3[nH]nc(COCC4CC4)c3C2)nc1 | -1.83
CS(=O)(=O)N[C@@H]1CCN(Cc2nccs2)[C@H]1Cc1ccncc1 | -2.48
Cc1ccc(C(=O)N2C[C@@H]3CCCO[C@@H]3[C@H](N3CCCC3)C2)cn1 | -3.8
c1cncc(CN2CCc3ncnc(C4CCOC4)c3CC2)c1 (centres undefined) | 5.02
O=C(NC[C@H]1CCCO1)c1ccc(S(=O)(=O)N2C[C@H]3C[C@@H]2CN3)cc1 | 2.5
CN(C)S(=O)(=O)N1C[C@H]2CC[C@@H](C1)N(C/C=C/c1ccc(F)cc1)C2 | -1.23

Reference: ChEMBL document CHEMBL4513216, “Probing the Open Global Health Chemical Diversity Library for Multistage-Active Starting Points for Next-Generation Antimalarials” (ACS Infect Dis, 2020)
